The sample as a whole holds a higher share of hits than the screen did.
YB-1 expr inh: inhibitors of YB-1 gene expression, primary screen, cell-based, fluorescence | U2OS, qRT-PCR YB-1 vs CDIP delta delta Cp, 16 h; active compounds read high; zero = DMSO, each unit about twofold | delta delta Cp (YB-1 minus CDIP) (test concentration not listed) | hit rate 0.37% among 30,000 | AID 434959, 2010;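 active = delta delta Cp rounded down to an integer at or above 3, about 3 SD of DMSO wells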;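 note: higher means less YB-1 transcript or more CDIP transcript relative to DMSO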
T cruzi intra: inhibitors of intracellular Trypanosoma cruzi, primary screen, cell-based, plate reader, single point, set 2 | hit rate 4.9% among 22,000 | activity score (inhibition), % at 5.01 µM | intracellular Trypanosoma cruzi in host cells; in the data active = activity score above about 55%;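 note: parasites and compound incubated about four days before reading; 0% = median of neutral control wells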
INS-1E rescue: protection of INS-1E cells from cytokine death, primary screen, ATP luminescence, single point; AID 488910, 2010; INS-1E cytokine-induced death, 48 h; normalised: neutral wells 0, positive control 100; hit rate 0.1% among 20,000; protection from cytokine-induced ATP loss, % at 10 µM;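 active = mean replicate protection from cytokine-induced ATP loss at least 50% and at least 75% of replicates each reaching 50%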
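Material: INS-1E rat cells; Quantity: 8000 cells/well; Buffer or medium: phenol-red-free RPMI with 5% fetal bovine serum; Probe or stimulus: cytokine cocktail of IFN-γ, TNF-α and IL-1β; Compound dosing: single test concentration per compound, delivered by pin transfer; Incubation: 48 h co-treatment, 10 min post-lysis read; Signal: CellTiter-Glo luminescence.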
Starred values were filed as active, the others as inactive; nt = no result given.

SMILES	YB-1 expr inh	T cruzi intra	INS-1E rescue
Cc1ccccc1-c1nnc(-c2cc(C(C)(C)C)nn2Cc2ccc(F)cc2)o1	-0.18	nt	nt
C[C@@H]1CN([C@H](C)CO)C(=O)Cc2cc(NC(=O)Nc3ccc(F)cc3)ccc2O[C@H]1CN(C)CC1CCCCC1	-0.33	60*	-40
CNC(=O)Cc1coc2ccc3ccccc3c12	-0.56	nt	nt
O=C(CCCCCC(=O)Nc1ccccc1O)N/N=C/c1ccc2c(c1)CCO2	-0.09	3	-5
C[C@H]1CN([C@@H](C)CO)C(=O)Cc2cc(NC(=O)Nc3cccc4ccccc34)ccc2O[C@@H]1CN(C)CC1CC1	0.18	-10	15
CCOC(=O)c1cnc(N2CCOCC2)nc1N	-0.18	nt	nt
C[C@@H]1CN([C@@H](C)CO)C(=O)c2cccc(NS(=O)(=O)c3ccc(F)cc3)c2O[C@@H]1CN(C)Cc1ccc(C(=O)Nc2ccccc2N)cc1	-0.66	52	26
COc1cc2c(cc1O)C(C1CC1)N(C)CC2 (stereo not drawn)	0.35	nt	nt
C[C@H](CO)N1C[C@H](C)[C@H](CN(C)Cc2ccc(Cl)c(Cl)c2)Oc2ccc(NS(=O)(=O)c3ccc(F)cc3)cc2C1=O	0.22	8	-9
C[C@@H]1CCCCO[C@@H](CN(C)CC2CCCCC2)[C@@H](C)CN([C@H](C)CO)C(=O)c2cc(NC(=O)Nc3ccc4c(c3)OCO4)ccc2O1	-0.093	58*	-25
C[C@H](CO)N1C[C@H](C)[C@@H](CN(C)Cc2ccc3c(c2)OCO3)Oc2c(NS(=O)(=O)c3ccc(Cl)cc3)cccc2C1=O	-0.085	58*	10
C[C@H]1CN([C@@H](C)CO)C(=O)c2cccc(NC(=O)c3ccncc3)c2O[C@@H]1CN(C)Cc1ccc2c(c1)OCO2	0.069	78*	-5
C[C@@H]1CN([C@H](C)CO)C(=O)c2cc(NC(=O)Nc3ccc4c(c3)OCO4)ccc2O[C@@H]1CN(C)Cc1ccc(Oc2ccccc2)cc1	-0.22	62*	-12
C[C@@H]1CN([C@@H](C)CO)C(=O)Cc2cc(NC(=O)Nc3ccc4c(c3)OCO4)ccc2O[C@@H]1CN(C)C(=O)Nc1ccc(C(F)(F)F)cc1	-0.28	7	-10
C[C@@H]1CCCCO[C@@H](CN(C)Cc2ccc(Cl)c(Cl)c2)[C@@H](C)CN([C@H](C)CO)C(=O)c2cc(NC(=O)Nc3ccc(C(F)(F)F)cc3)ccc2O1	-0.26	76*	-18
O=C1O[C@H](c2ccccc2)[C@H](c2ccccc2)N2[C@H]1[C@@H](C(=O)Nc1nc3ccccc3s1)[C@]1(C(=O)Nc3ccc(C#CC4(O)CCCCCC4)cc31)[C@H]2c1ccccc1OCCO	0.026	nt	nt
C[C@@H]1CN([C@H](C)CO)C(=O)Cc2cc(NC(=O)CCC(F)(F)F)ccc2O[C@@H]1CN(C)Cc1ccc(Oc2ccccc2)cc1	-0.17	63*	-72
CN1CCN(CCCN2C(=O)CSC2c2ccc(F)cc2)CC1 (stereo not drawn)	-0.63	nt	nt
CC(C)NC(=O)Nc1ccc2c(c1)CC(=O)N([C@H](C)CO)C[C@H](C)[C@H](CN(C)S(=O)(=O)c1ccccc1)O2	0.44	1	6
C[C@H]1CN([C@@H](C)CO)C(=O)c2cccc(NS(=O)(=O)c3ccc(F)cc3)c2O[C@H]1CN(C)Cc1ccc(C(=O)Nc2ccccc2N)cc1	0.2	60*	-18
Cc1noc(C)c1S(=O)(=O)Nc1ccc2c(c1)CC(=O)N([C@H](C)CO)C[C@@H](C)[C@@H](CN(C)Cc1ccc(-c3ccccc3)cc1)O2	-0.11	60*	-21
C[C@@H]1CN([C@H](C)CO)C(=O)Cc2cc(NC(=O)CCCCCC(=O)Nc3ccccc3N)ccc2O[C@@H]1CN(C)Cc1ccncc1	-0.24	-28	8
N#CC1=C(N)C(C#N)(C#N)C(c2ccccc2)C2=C1CCCC2 (stereo not drawn)	0.23	nt	nt
COC(=O)C(CC#Cc1ccc2c(c1)[C@]1(C(=O)N2)[C@H](C(=O)NC[C@H](O)c2ccccc2)[C@H]2C(=O)O[C@H](c3ccccc3)[C@H](c3ccccc3)N2[C@@H]1c1ccc(O)cc1)C(=O)OC	-0.16	nt	nt
C[C@H]1CN([C@@H](C)CO)C(=O)Cc2cc(NC(=O)Nc3cccc4ccccc34)ccc2O[C@@H]1CN(C)Cc1ccccc1	-0.23	58*	-16
SMILES	YB-1 expr inh	T cruzi intra	INS-1E rescue
C[C@@H]1CN([C@H](C)CO)C(=O)Cc2cc(NS(C)(=O)=O)ccc2O[C@@H]1CN(C)Cc1ccc(Cl)c(Cl)c1	-0.16	28	-13
C(=N/n1cnnc1)/c1cccc2c1OCCCO2	-0.43	nt	nt
C[C@H](CO)N1C[C@H](C)[C@@H](CN(C)Cc2ccc(C(=O)Nc3ccccc3N)cc2)Oc2c(NC(=O)c3nc4ccccc4s3)cccc2C1=O	0.23	71*	2
COc1cc(C2C(C#N)=C(C)Nc3oc(C)nc32)ccc1OCCN1CCOCC1 (stereo not drawn)	-0.63	nt	nt
O=C(O)c1ccc(NS(=O)(=O)c2cc3c4c(cccc4c2)C(=O)NC3=O)cc1	0.41	nt	nt
C[C@@H]1CCCCO[C@@H](CN(C)Cc2ccc(C(F)(F)F)cc2)[C@@H](C)CN([C@H](C)CO)C(=O)c2cc(NS(=O)(=O)c3ccccc3)ccc2O1	0.39	39	-46
COC(=O)CCCCCCC(=O)N/N=C/c1c(O)ccc2ccccc12	-0.084	27	25
COc1ccc(CCNC(=S)NC2CC2)cc1OC	-0.25	nt	nt
C[C@@H]1CCCCO[C@H](CN(C)Cc2ccc(Cl)c(Cl)c2)[C@@H](C)CN([C@H](C)CO)C(=O)c2cc(NC(=O)Nc3ccc4c(c3)OCO4)ccc2O1	-0.21	69*	-26
C[C@H](CO)N1C[C@H](C)[C@H](CN(C)C(=O)Nc2ccc3c(c2)OCO3)Oc2ncc(C#Cc3ccc(F)cc3)cc2C1=O	0.05	-17	-3
C[C@H](CO)N1C[C@H](C)[C@H](CN(C)Cc2ccc3c(c2)OCO3)Oc2ncc(-c3cccc(F)c3)cc2C1=O	0.27	25	-21
C[C@H](CO)N1C[C@H](C)[C@H](CN(C)S(=O)(=O)c2ccc(F)cc2)Oc2ccc(NC(=O)Nc3ccc(C(F)(F)F)cc3)cc2CC1=O	0.4	69*	-67
C[C@@H]1CN([C@@H](C)CO)C(=O)c2cccc(NC(=O)Nc3ccc(C(F)(F)F)cc3)c2O[C@@H]1CN(C)C(=O)Nc1cccc2ccccc12	0.46	-27	-59
O=C(CCCCCCC(=O)Nc1ccccc1O)N/N=C/c1ccccc1[N+](=O)[O-]	-0.48	-1	2
C[C@@H]1CCCCO[C@@H](CN(C)S(=O)(=O)c2cccs2)[C@@H](C)CN([C@H](C)CO)C(=O)c2cc(NC(=O)Nc3ccc(C(F)(F)F)cc3)ccc2O1	0.15	67*	-12
COC1OC2c3cc4c(cc3CCN(C)C2c2ccc3c(c21)OCO3)OCO4 (stereo not drawn)	0.24	nt	nt
C=C(C)C(=O)O[C@H]1[C@H]2C(=C)C(=O)O[C@@H]2C[C@@H](C)/C=C/C(=O)[C@](C)(O)[C@@H]1OC(C)=O	-1.1	nt	nt
C[C@@H]1CN([C@@H](C)CO)C(=O)Cc2cc(NS(=O)(=O)c3ccccc3)ccc2O[C@@H]1CN(C)Cc1ccc(Cl)c(Cl)c1	0.17	53	-28
COc1cc2c(NC(C)=O)c(CN(C)C)oc2c(Cl)c1Cl	-0.88	nt	nt
C[C@H](CO)N1C[C@H](C)[C@H](CN(C)Cc2ccc3c(c2)OCO3)Oc2ncc(-c3cccc(C(F)(F)F)c3)cc2C1=O	0.31	62*	-13
Cc1ccccc1NC(=O)CCC(=O)OC1CCC(C(C)(C)C)CC1 (stereo not drawn)	-0.3	nt	nt

High-throughput results from PubChem BioAssay.
